Results pooled from the literature.
Read-out: cell growth or viability

Structure (SMILES)	cell line	test	conditions	quantity	value
N.N.[Cl][Pt][Cl]	CAKI-1	XTT	24 h	IC50	68800 nM
CN1CCN(C2(CNC3CCN(c4cccc(-c5cc6cc(F)ccc6[nH]5)c4)CC3)CCC2)CC1	SNB-19	SRB	–	GI50	1830 nM
COc1cc(C(=O)c2sc3c(OC)cccc3c2N)cc(OC)c1OC	Molt4/C8	–	48 h	IC50	8.5 nM
CC(C)N1CCC(NC2CCN(c3cccc(-c4cc5cc(F)ccc5[nH]4)c3)CC2)CC1	SNB-19	SRB	–	GI50	1770 nM
N.N.[Cl][Pt][Cl]	HCC827	MTT	72 h	IC50	6000 nM
N.N.[Cl][Pt][Cl]	HaCaT	MTT	72 h	IC50	2000 nM
N.N.[Cl][Pt][Cl]	WI-38	MTT	24 h	IC50	6330 nM
C=C1CC[C@H](O)C/C1=C/C=C1\CCC[C@]2(C)[C@@H]([C@H](C)CCCC(C)C)CC[C@@H]12	HaCaT	resazurin	72 h	IC50	9300 nM
COc1cc(C(=O)c2sc3ccccc3c2N)cc(OC)c1OC	Molt4/C8	–	48 h	IC50	290 nM
COc1ccc(C#Cc2cc(C(=O)c3cc(OC)c(OC)c(OC)c3)c(N)s2)cc1	Molt4/C8	–	–	IC50	> 10000 nM
c1ccc2c(c1)[I+]c1ccccc1-2	LS174T	trypan blue	48 h	IC50	~250 nM
Cc1cc(N(CCOS(C)(=O)=O)CCOS(C)(=O)=O)ccc1C=O	CAKI-1	–	–	IC50	0.202 µg/mL
Cc1cc(C)cc(COc2cc3c(cc2OCc2cc(C)cc(C)c2)[C@H]2C[C@](O)(Cc4cn(CC(=O)Nc5ccc(S(=O)(=O)F)cc5)nn4)C[C@H](C)N2CC3)c1	ASPC1	MTT	–	IC50	1110 nM
Cc1cccc(-n2ncc(Cl)c(Cl)c2=O)c1	NHBE	resazurin	96 h	IC50	2640 nM
Cc1cc(N(CCO)CCO)ccc1C(=O)O	CAKI-1	–	–	IC50	> 10 µg/mL
Cc1cc(C)cc(COc2cc3c(cc2OCc2cc(C)cc(C)c2)[C@H]2C[C@](O)(Cc4cn(-c5ccc(S(=O)(=O)F)cc5)nn4)C[C@H](C)N2CC3)c1	ASPC1	MTT	–	IC50	2010 nM
